Measurements published in PMC11348603 (BMC Pharmacology & Toxicology, 2024).
Where two headings read alike, the source gives them in different places.

What was measured:
[1] = type: in vivo, healthy Chinese adult volunteers; details: for subjects whose concentration-time curves displayed multiple peaks: fasting state
In short: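 Two open-label BE studies in healthy Chinese adults, each giving one reference tablet dose (20 mg or 80 mg) with 240 mL water. Subjects either fasted ≥10 h pre-dose or ate a high-fat, high-calorie meal (800–1000 kcal) within 30 min of dosing. Blood was drawn from 30 min pre-dose to 48 h post-dose. Plasma was separated at 3000 rpm, stored at −70 °C, and assayed by LC-MS/MS. Cmax, tmax and AUCs came from non-compartmental analysis.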

[2] = Population pharmacokinetic analysis; type: in vivo, healthy Chinese adult volunteers
In short: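 Pooled plasma data from 128 subjects were fitted by SAEM with a two-compartment model: first-order elimination, two deposit absorption compartments, lag times. Parameters were log-normal with exponential IIV, and proportional, additive and combined residual errors were tested. Stepwise covariate search used p<0.05 forward and p<0.01 backward. Sex, age, WT and BMI were tested on CL/F and volume. Food (0 fasted, 1 fed) was tested on absorption parameters. Evaluation used AIC, OFV, GOF, VPC (1000 simulations) and NPDE.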

[3] = design: species or system healthy Caucasian subjects; details: Caucasian
In short: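 Monte Carlo simulation from the final Chinese-population model, with CL/F raised and relative bioavailability lowered per earlier published race covariate estimates. The 24 simulated Caucasian subjects had demographics matching a reported food-effect study.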

[4] = Reported food effect study in Caucasian population; type: in vivo, healthy Caucasian subjects; details: average of the 40 mg and 120 mg group, observed data of ref 22
[5] = fractional difference of race, relative to Chinese model; cited from earlier work
[6] = humans, cited from earlier work
[7] = cited from earlier work
[8] = cited from earlier work; remark: listed apart in the source
[9] = cited from earlier work; remark: listed apart in the source
[10] = fasted, average of the 40 mg and 120 mg group

Cmax (mean ± SD) ([1]; 20 mg single oral dose, fasting (n=36), plasma): 1091 ± 301.0 ng/mL
subjects whose concentration-time curves displayed multiple peaks ([1]; 20 mg, may be overestimated): approximately 75.0%
Tmax (median, range) ([1]; 80 mg single oral dose, fed (n=30), plasma): 1.75 (0.75, 4.00) h
subjects whose concentration-time curves displayed multiple peaks ([1]; 80 mg, may be overestimated): ~80.6%
curves showing multiple peaks ([1]; fed study, may be overestimated): about 40%
Tmax ([1]; human, plasma, po, 20 mg): 1.25 h
estimated CL/F for healthy Chinese subjects ([2]; PopPK final model): 6.14 L/h
CL/F, final model estimate (RSE%) ([2]; apparent clearance): 6.14 (2.26) L∙h^−1
Vc/F, final model estimate (RSE%) ([2]; apparent distribution volume of central compartment): 10.38 (2.07) L
Vp/F, final model estimate (RSE%) ([2]; apparent distribution volume of peripheral compartment): 10.22 (3.21) L
WT_Vc/F, final model estimate (RSE%) ([2]; covariate coefficient of body weight on Vc/F): 0.58 (27.9)
WT_Vp/F, final model estimate (RSE%) ([2]; covariate coefficient of body weight on Vp/F): 1.15 (22.5)
Food_Tlag1, final model estimate (RSE%) ([2]; covariate coefficient of fed state on Tlag1): 0.73 (18.2)
Food_ka1, final model estimate (RSE%) ([2]; covariate coefficient of fed state on ka1): −2.04 (8)
Food_ka2, final model estimate (RSE%) ([2]; covariate coefficient of fed state on ka2): −1.08 (19.9)
reduction of ka1 by food ([2]; fed vs fasted, final model): 87%
reduction of ka2 by food ([2]; fed vs fasted, final model): 66%
ka1, final model estimate (RSE%) ([2]; first-order absorption rate constant of first depot, fasted state): 4.02 (11.4) h^−1
ka2, final model estimate (RSE%) ([2]; first-order absorption rate constant of second depot, fasted state): 4.34 (15.6) h^−1
F1, final model estimate (RSE%) ([2]; fraction of absorbed febuxostat from first depot): 0.51 (3.7)
Q/F, final model estimate (RSE%) ([2]; in vivo): 1.93 (4.25) L∙h^−1
Tlag1, final model estimate (RSE%) ([2]; lag time of first depot, fasted state): 0.22 (8.93) h
Tlag2, final model estimate (RSE%) ([2]; lag time of second depot): 0.92 (7.63) h
predicted fed/fasted ratio of AUC ([3]; simulated): 1.02
predicted fed/fasted ratio of Cmax ([3]; simulated): 0.68
predicted fed/fasted ratio of Tmax ([3]; simulated): 1.53
ratio of mean predicted and observed AUC [3, 10]: 0.92
ratio of mean predicted and observed Cmax [3, 10]: 0.81
ratio of mean predicted and observed Tmax [3, 10]: 1.41
ratio (predicted/observed) of AUC ([3]; fed state): 1.13
ratio (predicted/observed) of Cmax ([3]; fed state): 0.92
ratio (predicted/observed) of Tmax ([3]; fed state): 1.13
fed/fasted ratio of observed mean AUC [4]: 0.83
fed/fasted ratio of observed mean Cmax [4]: 0.60
fed/fasted ratio of observed mean Tmax [4]: 1.87
SMILES: Cc1nc(-c2ccc(OCC(C)C)c(C#N)c2)sc1C(=O)O [febuxostat, 2-[3-cyano-4-(2-methylpropoxy)phenyl]-4-methylthiazole-5-carboxylic acid]
decrease of bioavailability applied for Caucasian subjects [5]: 46%
extent of metabolism by glucuronidation [6]: up to 40%
time to reach maximum plasma concentrations (Cmax) ([6]; oral administration, fasting condition): 0.5 ~ 1.5 h
CL/F reported by Rekić et al. [7]: 14.58 L/h
CL/F estimate for healthy Australian subjects [8]: 6.91 L/h
solubility in methanol ([9]; methanol): slightly soluble
solubility in water ([9]; water): practically insoluble
